Source: ChEMBL document CHEMBL1140925, “Nuclear factor-kappaB mediated inhibition of cytokine production by imidazoline scaffolds” (J Med Chem, 2009)

What was measured:
HeLa [1] = assay: Cell cycle arrest in TNF-alpha-stimulated human HeLa cells transfected with NFkappaB-Luc assessed as accumulation at G2/G1 phase at 10 uM after 8 hrs by propidium iodide-based flow cytometry; type: functional
How it was run: (§1)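 HeLa NF-κB-luc cells (stable, hygromycin-selected) were treated with vehicle (1% DMSO) or compound at 40–0.2 µM final for 8 h at 37 °C, 5% CO2. Adherent cells were trypsinized, resuspended in PBS/50% FBS, fixed overnight in 70% ice-cold ethanol and washed with cold PBS/10% FBS, then analysed for cell cycle by flow cytometry.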

HeLa [2] = assay: Cell cycle arrest in TNF-alpha-stimulated human HeLa cells transfected with NFkappaB-Luc assessed as accumulation at diploid G2 phase at 10 uM after 8 hrs by propidium iodide-based flow cytometry; type: functional; how it was run: as §1
HeLa [3] = assay: Cell cycle arrest in TNF-alpha-stimulated human HeLa cells transfected with NFkappaB-Luc assessed as accumulation at diploid G2 phase at 20 uM after 8 hrs by propidium iodide-based flow cytometry; type: functional; how it was run: as §1
HeLa [4] = assay: Cell cycle arrest in TNF-alpha-stimulated human HeLa cells transfected with NFkappaB-Luc assessed as accumulation at diploid G1 phase at 20 uM after 8 hrs by propidium iodide-based flow cytometry; type: functional; how it was run: as §1
HeLa [5] = assay: Cell cycle arrest in TNF-alpha-stimulated human HeLa cells transfected with NFkappaB-Luc assessed as accumulation at diploid stage at 20 uM after 8 hrs by propidium iodide-based flow cytometry; type: functional; how it was run: as §1
HeLa [6] = assay: Cell cycle arrest in human HeLa cells transfected with NFkappaB-Luc assessed as accumulation at G2/G1 phase at 20 uM after 8 hrs by propidium iodide-based flow cytometry; type: functional; how it was run: as §1
HeLa [7] = assay: Cell cycle arrest in human HeLa cells transfected with NFkappaB-Luc assessed as accumulation at S phase at 20 uM after 8 hrs by propidium iodide-based flow cytometry; type: functional; how it was run: as §1
HeLa [8] = assay: Cell cycle arrest in human HeLa cells transfected with NFkappaB-Luc assessed as accumulation at diploid G2 phase at 20 uM after 8 hrs by propidium iodide-based flow cytometry; type: functional; how it was run: as §1
HeLa [9] = assay: Cell cycle arrest in human HeLa cells transfected with NFkappaB-Luc assessed as accumulation at diploid stage at 20 uM after 8 hrs by propidium iodide-based flow cytometry; type: functional; how it was run: as §1
HeLa [10] = assay: Cell cycle arrest in TNF-alpha-stimulated human HeLa cells transfected with NFkappaB-Luc assessed as accumulation at diploid G2 phase at 0.1 uM after 8 hrs by propidium iodide-based flow cytometry; type: functional
HeLa [11] = assay: Cell cycle arrest in TNF-alpha-stimulated human HeLa cells transfected with NFkappaB-Luc assessed as accumulation at S phase at 0.05 uM after 8 hrs by propidium iodide-based flow cytometry; type: functional
[12] = Cytotoxicity against human whole blood lymphocytes assessed as survival cell count in millions at 10 uM by trypan blue staining based hemocytometer
[13] = Cytotoxicity against human whole blood lymphocytes assessed as survival cell count in millions at 3 uM by trypan blue staining based hemocytometer
[14] = Cytotoxicity against human whole blood IL-1-beta-stimulated lymphocytes assessed as survival cell count in millions at 20 uM by trypan blue staining based hemocytometer
HeLa [15] = assay: Effect on cell cycle arrest in TNF-alpha-stimulated human HeLa cells assessed as cell debris level at 20 uM after 8 hrs by propidium iodide-based flow cytometry; type: functional
HeLa [16] = assay: Effect on cell cycle arrest in TNF-alpha-stimulated human HeLa cells assessed as cell debris level at 10 uM after 8 hrs by propidium iodide-based flow cytometry; type: functional
HeLa [17] = assay: Effect on cell cycle arrest in TNF-alpha-stimulated human HeLa cells assessed as cell debris level at 5 uM after 8 hrs by propidium iodide-based flow cytometry; type: functional
HeLa [18] = assay: Effect on cell cycle arrest in TNF-alpha-stimulated human HeLa cells assessed as cell aggregate level at 5 uM after 8 hrs by propidium iodide-based flow cytometry; type: functional
HeLa [19] = assay: Effect on cell cycle arrest in TNF-alpha-stimulated human HeLa cells assessed as cell debris level at 1 uM after 8 hrs by propidium iodide-based flow cytometry; type: functional
HeLa [20] = assay: Effect on cell cycle arrest in TNF-alpha-stimulated human HeLa cells assessed as cell debris level at 0.5 uM after 8 hrs by propidium iodide-based flow cytometry; type: functional
HeLa [21] = assay: Effect on cell cycle arrest in TNF-alpha-stimulated human HeLa cells assessed as cell aggregate level at 0.5 uM after 8 hrs by propidium iodide-based flow cytometry; type: functional
HeLa [22] = assay: Effect on cell cycle arrest in TNF-alpha-stimulated human HeLa cells assessed as cell debris level at 0.1 uM after 8 hrs by propidium iodide-based flow cytometry; type: functional
HeLa [23] = assay: Effect on cell cycle arrest in TNF-alpha-stimulated human HeLa cells assessed as cell debris level at 0.05 uM after 8 hrs by propidium iodide-based flow cytometry; type: functional
HeLa [24] = assay: Cell cycle arrest in TNF-alpha-stimulated human HeLa cells transfected with NFkappaB-Luc assessed as accumulation at diploid stage at 0.1 uM after 8 hrs by propidium iodide-based flow cytometry; type: functional
[25] = Cytotoxicity against human whole blood lymphocytes assessed as survival cell count in millions at 20 uM by trypan blue staining based hemocytometer
Blood [26] = assay: Antiinflammatory activity in human whole blood assessed as inhibition of IL-1-beta-induced TNFalpha production preincubated 2 hrs before addition of IL1-beta measured after 18 hrs by ELISA; type: functional, tissue-based; settings: Homo sapiens, Blood
How it was run: (§2)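 Human blood from donors with white count in the normal range, diluted 1:10 in RPMI-1640 with 10% FBS, penicillin and streptomycin. Aliquots were preincubated with vehicle (0.1% DMSO final) or compound at 10, 3, 1, 0.3 or 0.1 µM final for 2 h at 37 °C, 5% CO2. IL-1β (200 U/mL) was then added for 18 h, and plasma was collected and frozen. Cytokine was measured by ELISA.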

Blood [27] = assay: Antiinflammatory activity in human whole blood assessed as inhibition of IL-1-beta-induced IL6 production after 18 hrs by ELISA; type: functional, tissue-based; how it was run: as §2
HeLa [28] = assay: Cell cycle arrest in TNF-alpha-stimulated human HeLa cells transfected with NFkappaB-Luc assessed as accumulation at G2/G1 phase at 0.5 uM after 8 hrs by propidium iodide-based flow cytometry; type: functional; how it was run: as §1
HeLa [29] = assay: Cell cycle arrest in TNF-alpha-stimulated human HeLa cells transfected with NFkappaB-Luc assessed as accumulation at diploid G2 phase at 0.5 uM after 8 hrs by propidium iodide-based flow cytometry; type: functional; how it was run: as §1
HeLa [30] = assay: Cell cycle arrest in TNF-alpha-stimulated human HeLa cells transfected with NFkappaB-Luc assessed as accumulation at diploid G1 phase at 1 uM after 8 hrs by propidium iodide-based flow cytometry; type: functional
HeLa [31] = assay: Cell cycle arrest in TNF-alpha-stimulated human HeLa cells transfected with NFkappaB-Luc assessed as accumulation at diploid stage at 1 uM after 8 hrs by propidium iodide-based flow cytometry; type: functional
HeLa [32] = assay: Cell cycle arrest in TNF-alpha-stimulated human HeLa cells transfected with NFkappaB-Luc assessed as accumulation at diploid G1 phase at 5 uM after 8 hrs by propidium iodide-based flow cytometry; type: functional; how it was run: as §1
HeLa [33] = assay: Cell cycle arrest in TNF-alpha-stimulated human HeLa cells transfected with NFkappaB-Luc assessed as accumulation at diploid stage at 5 uM after 8 hrs by propidium iodide-based flow cytometry; type: functional; how it was run: as §1

## CCOC(=O)[C@]1(c2ccccc2)N=C(c2ccccc2)N(Cc2ccccc2)[C@@H]1c1ccccc1 (racemic)
HeLa [1]
  Ratio: 1.91
HeLa [2]
  Activity: 15.01%
HeLa [3]
  Activity: 14.75%
HeLa [4]
  Activity: 65.96%
HeLa [5]
  Activity: 100%
HeLa [6]
  Ratio: 1.9
HeLa [7]
  Activity: 21.48%
HeLa [8]
  Activity: 13.33%
HeLa [9]
  Activity: 100%
HeLa [10]
  Activity: 14.03%
HeLa [11]
  Activity: 22.8%
[12]
  Activity: 1.6 mL⁻¹
[13]
  Activity: 1.7 mL⁻¹
[14]
  Activity: 1.46 mL⁻¹
HeLa [15]
  Activity: 14.57%
HeLa [16]
  Activity: 15.28%
HeLa [17]
  Activity: 2.7%
HeLa [18]
  Activity: 0%
HeLa [19]
  Activity: 4.88%
HeLa [20]
  Activity: 3.68%
HeLa [21]
  Activity: 0%
HeLa [22]
  Activity: 2%
HeLa [23]
  Activity: 2.47%
HeLa [24]
  Activity: 100%
[25]
  Cell count: 0.2617
Blood [26]
  IC50: 1.18 µM
Blood [27]
  EC50: 1.83 µM
HeLa [28]
  Ratio: 1.91
HeLa [29]
  Activity: 13.4%
HeLa [30]
  Activity: 63.22%
HeLa [31]
  Activity: 100%
HeLa [32]
  Activity: 66.37%
HeLa [33]
  Activity: 100%
